Lipid droplet: hepatic lipid droplet formation modulation; AML12 mouse hepatocytes, oleate lipid droplets, BODIPY imaging; inhibition, % at 6.5 µM; 240,000 compounds, 0.4% hits; AID 1656;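 active means lipid droplet intensity inhibited by at least 50%, with more than 500 cells counted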
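Material – mouse AML12 hepatocyte cell line, fixed after treatment · Compound dosing – one dose, 6.5 µM compound · Times – compound with oleate, overnight · Measured by – Image-based BODIPY and DAPI two-channel analysis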
HTR2A ag: agonists of mouse serotonin 5-HT2A receptor (HTR2A). P35363. CHO-K1 mHTR2A beta-arrestin complementation, luminescence; percent of 30 µM serotonin response. activation, % at 7.6 µM. 360,000 compounds, 0.66% hits. AID 624169;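 active means activation above a run cutoff, the mean activation of all tested compounds plus 3 SD, cut at about 14% in these data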;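 further: 0% = plate median of compound wells and 100% = 30 µM serotonin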
MC4R antagonist: blocks human MC4R cAMP signaling; MC4R-expressing cells, MTII-stimulated cAMP, LANCE TR-FRET; inhibition, % at 6.5 µM; 360,000 compounds, 0.48% hits; AID 540295;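 active means inhibition above its plate's cutoff, the mean of tested wells on that plate plus 3 SD, cut at about 29% in these data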;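 further: 0% = Melanotan II alone and 100% = Melanotan II plus saturating MCL0020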
Target sequence (P32245 whole entry, looked up): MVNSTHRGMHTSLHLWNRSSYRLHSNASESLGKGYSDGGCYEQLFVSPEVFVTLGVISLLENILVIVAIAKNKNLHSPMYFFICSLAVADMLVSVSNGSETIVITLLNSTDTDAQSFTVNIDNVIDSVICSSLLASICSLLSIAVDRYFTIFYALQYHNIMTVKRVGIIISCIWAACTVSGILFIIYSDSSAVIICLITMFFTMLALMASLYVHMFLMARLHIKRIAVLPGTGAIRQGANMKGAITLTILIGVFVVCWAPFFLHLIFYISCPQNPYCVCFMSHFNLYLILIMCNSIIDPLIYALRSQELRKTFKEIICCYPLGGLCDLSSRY
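Assay system: human MC4R-expressing U2OS cells; reagent: Melanotan II stimulation of cells; dosing: 6.5 µM single dose; timing: compound 30 min, challenge 1 h, detection 1 h; signal: TR-FRET cAMP assay; replicates: one well per compound, no replicates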
NTR1 agonist: activates human neurotensin receptor 1; P30989; NTR1-U2OS beta-arrestin-GFP spot imaging, agonist mode; activation, % at 20 µM; 330,000 compounds, 0.17% hits; AID 493036;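 active means activation at or above 40% of the spot to cytoplasm intensity ratio, with at least 20 cells analyzed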;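 further: 0% = DMSO without peptide and 100% = 100 nM NTR1 peptide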
MC4R ag barr: human MC4R agonism via beta-arrestin | P32245 | U2OS MC4R beta-arrestin complementation, luminescence; percent of melanotan II response, DMSO zero | activation, % at 8.9 µM | 360,000 compounds, 0.98% hits | AID 540308;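 active means activation above a per-plate cutoff, the mean activation of sample wells on that plate plus 3 SD, cut at about 8% in these data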
PREPL inh: inhibits the human prolyl oligopeptidase-like enzyme; inhibition, % at 5.96 µM; recombinant PREPL, fluorescence polarization activity-based probe; 320,000 compounds, 0.68% hits; in the data active means inhibition above about 43%;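 further: 0% = enzyme with DMSO and 100% = wells lacking enzyme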
MC4R barr conf: human MC4R beta-arrestin agonism confirmation; shares compounds with MC4R ag barr; U2OS MC4R beta-arrestin recruitment, luminescence; scaled DMSO 0%, Melanotan II 100%; activation, % at 8.9 µM; 2,400 compounds, 31% hits; AID 602192;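 active means mean activation across replicates above the hit cutoff set in the earlier primary screen, cut at about 8% in these data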
MOR DOR agonist: OPRM1-OPRD1 heterodimer agonism counter-screen | shares compounds with MC4R ag barr | activation, % at 9.2 µM | 2,400 compounds, 5.8% hits | U2OS PathHunter beta-arrestin, beta-gal luminescence; percent of deltorphin B response, DMSO zero | AID 602194;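 active means mean activation across replicates exceeds the hit threshold derived in the earlier primary screen, cut at about 18% in these data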;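 further: 100% = deltorphin B at 0.9 µM final and 0% = DMSO alone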
Numbers without * were called inactive; x = no result shown. Sampled rows, rich in hits. Any-hit rate of the full collection: about 2.7%.

SMILES	Lipid droplet	HTR2A ag	MC4R antagonist	NTR1 agonist	MC4R ag barr	PREPL inh	MC4R barr conf	MOR DOR agonist
COc1ccccc1CC(=O)Nc1ccc(-c2noc(COc3ccc(Cl)c(C)c3)n2)cc1	-1	3	9	7	10*	-3	1	7
Cc1ccc2nc(-c3ccc(NC(=O)CSc4nc(N)cc(=O)[nH]4)cc3)sc2c1	0	-2	9	7	13*	-14	6	2
CCN(CC)S(=O)(=O)c1ccc(C)c(NC(=O)CSc2ncc(C(F)(F)F)cc2Cl)c1	2	0	13	1	9.8*	2	6	4
Cc1cccc(/C=N/NC(=O)c2cc(Br)ccc2OCc2ccccc2)n1	-18	4	9	1	13*	-16	-4	5
OC(COc1ccc(F)cc1Cl)CN1CCC(Cc2ccccc2)CC1 (stereo unspecified)	2	-12	3	5	11*	-27	9.3*	11
Cc1ccc(S(=O)(=O)NC(CN2CCOCC2)=NCCNS(=O)(=O)c2ccccc2)cc1	13	-6	3	-3	-1	19	x	x
COc1ccc(/C=N/OCC(=O)N=Nc2c(O)[nH]c3ccc(Br)cc23)cc1	0	-2	-2	15	1	2	x	x
COc1ccc(NC(=O)c2cc(-c3cc(C)c(C)cc3O)n[nH]2)c(OC)c1	10	-2	2	1	15*	1	3	6
CCOC(=O)Cn1c(=NC(=O)c2nc3ccccc3s2)sc2cc(S(N)(=O)=O)ccc21	16	5	28	29	12*	-5	1	3
COc1ccc(/C(C)=N/OCC(=O)N=Nc2c(O)[nH]c3ccccc23)cc1	17	5	8	8	14*	-11	11*	3
CC1=CC2=NC(=O)/C(=C\c3cccn3CCOc3cc(C)ccc3C)C(=N)N2O1	-32	-3	5	2	14*	-23	1	4
O=C(COC(=O)CNC(=O)C1CCCCC1)Nc1ccc(Cl)cc1F	21	14	16	4	1	7	x	x
COCCNC(=O)C(c1ccc(C)cc1)N(Cc1ccco1)C(=O)CCC(=O)Nc1ccccn1 (stereo unspecified)	-7	-4	-2	-1	0	6	x	x
COCCn1c(=NC(=O)/C=C/c2cccs2)sc2cc(NC(C)=O)ccc21	-12	2	9	1	10*	8	1	7
Cc1cc(-n2nnc3ccccc32)nc2ccccc12	16	0	-3	7	18*	-37	-1	2
Cc1ccc(C)c(NC(=O)CN(C)C(=O)c2cc3c(s2)CCCCC3)c1	x	-12	9	3	0	-3	x	x
CCOC(=O)c1cc(-c2csc(Nc3ccccc3Cl)n2)on1	1	2	28	3	0	1	x	x
CC(=O)n1cc(Nc2ccccc2C(=O)O)c2ccccc21	x	2	-5	-2	-1	4	x	x
Cc1ccc2nc(-c3ccc(NC(=O)CN4CCN(c5ccccn5)CC4)cc3)sc2c1	2	6	19	2	10.0*	-4	1	3
Cc1ccc(/C=C/C(=O)NCc2cccs2)c(C)c1	-2	-4	13	4	2	1	x	x
COc1ccc(OC)c(NC(=O)c2cc(-c3cc(C)c(C)cc3O)n[nH]2)c1	-12	-2	-3	9	7	10	x	x
Cc1nc(NC(=O)CSc2nccn2C)sc1C(=O)N(C)C	4	-2	3	0	-2	18	x	x
CCOc1ccccc1-c1nc(-c2ccc(NC(=O)Cc3ccccc3OC)cc2)no1	20	-2	4	2	-1	-14	x	x
O=C1N(Nc2ccccc2)C(c2ccc(Br)cc2)C12CCCCC2 (stereo unspecified)	x	-1	-2	7	24*	-2	10*	5
CCOc1cc(/C=C2/C(=N)N3OC(C)=CC3=NC2=O)ccc1OCCOc1ccccc1	1	-2	-2	0	14*	22	9.2*	10
SMILES	Lipid droplet	HTR2A ag	MC4R antagonist	NTR1 agonist	MC4R ag barr	PREPL inh	MC4R barr conf	MOR DOR agonist
CCOc1cc(/C=N/N=C(\N)c2nonc2N)cc(Br)c1OCc1cccc2ccccc12	-3	3	1	1	31*	-3	11*	8
CCc1[nH]nc(C(=O)NC2CCCc3c2cnn3-c2cc(C)cc(C)c2)c1C (stereo unspecified)	-27	1	-1	0	0	2	x	x
COc1cc(NC(=O)c2ccco2)c(C(=O)OCC(=O)Nc2ncc(Cl)cc2Cl)cc1OC	1	4	1	0	18*	11	0	3
Cn1c(=O)c(C(=O)CCl)c(N)n(CC2CC2)c1=O	19	4	6	1	0	7	x	x
Cc1cc(=O)oc2cc(OCC(=O)N3CCCC3)c(Cl)cc12	x	-8	-2	0	-2	3	x	x
CCCc1nc2c3ccccc3ccn2c1Cc1ccc(OC)cc1C	x	5	x	x	x	x	x	x
O=C(Nc1cc(C(F)(F)F)ccc1N1CCOCC1)c1cn2ccccc2n1	4	3	-1	-2	12*	3	-1	3
COc1cc(/C=N/N=C(/N)c2nonc2N)cc(Br)c1OCc1cccc(C)c1	-3	-4	9	8	5	-20	x	x
Cc1cc(C)c(C#N)c(SCC(=O)Nc2ccc(S(=O)(=O)Nc3ncccn3)cc2)n1	-2	0	3	2	-3	13	x	x
O=C(O)/C=C/C(=O)Nc1cccc(C(F)(F)F)c1	3	3	3	-1	0	-3	x	x
CCOC(=O)Cc1ccc(Nc2nc3cc(-c4sccc4C)sc3c(=O)n2C)cc1	x	5	-7	x	14*	x	1	4
CC(C)c1ccc(/C=N/NC(=O)c2c(Cl)cnn2C)cc1	-2	1	2	2	1	-6	x	x
Cc1ccc2nc(-c3ccc(NC(=O)CSc4nccc(=O)[nH]4)cc3)sc2c1	-6	0	4	3	-3	-21	x	x
Cc1cc(N2CCN(C(=O)c3ccco3)CC2)n2nc(-c3cccc(Cl)c3)cc2n1	x	4	-7	10	26*	11	31*	7
Cc1cc(N/N=C\c2ccccc2)nc(-c2ccccc2O)n1	-5	-1	-2	24	20*	8	2	6
CC(=O)c1ccc(N(CC(=O)NCc2ccc3c(c2)OCO3)C(=O)c2csnn2)cc1	-20	-1	1	0	-1	-1	x	x
